Published values from different studies.
Each line is one published result; the experiments were not run side by side.
Technique: competition with immobilised ligand
RPS6KA3 C-terminal kinase domain: Ribosomal protein S6 kinase alpha-3, C-terminal kinase domain (RPS6KA3, Homo sapiens, UniProt P51812)
RPS6KA3 N-terminal kinase domain: Ribosomal protein S6 kinase alpha-3, N-terminal kinase domain (RPS6KA3, Homo sapiens, UniProt P51812)

Structure (SMILES) | target | test | setting | remaining binding
Nc1ncc2c(n1)-c1c([nH]c3ccc(C#CC4CC4)cc13)CCCC2 | RPS6KA3 C-terminal kinase domain | binding | 1 µM | 100%
C[C@H]1CCN(c2nccc(-c3cnn4ncccc34)n2)C1 | RPS6KA3 C-terminal kinase domain | binding | 1 µM | 93%
O=C(O)[C@H]1[C@H](Cn2nnc3ccccc3c2=O)CC[C@@H]1C(=O)c1ccc(OCCC2CCOCC2)cc1 | RPS6KA3 N-terminal kinase domain | cell-free assay | 1 µM | 81%
c1cncc(-c2cccc(Nc3nccc(NC4CCCCC4)n3)c2)c1 | RPS6KA3 C-terminal kinase domain | binding | 10 µM | 79%
Cc1noc([C@H]2C[C@@H](c3ccc(C(F)(F)F)cc3)CN(C(=O)N3CCS(=O)(=O)C3)C2)n1 | RPS6KA3 N-terminal kinase domain | cell-free assay | 1 µM | 100%
Cc1cnc(Nc2ccc(C(=O)N3CCC(N4CCCC4)CC3)cc2)nc1-c1cc2ccccc2s1 | RPS6KA3 C-terminal kinase domain | binding | 1 µM | 80%
C[C@H](NC(=O)c1cnc2n1[C@](C)(Cc1ccc(C#N)cc1)C(=O)N2c1cc(Cl)c(F)c(Cl)c1)C(=O)NC1(c2ccccn2)CC1 | RPS6KA3 N-terminal kinase domain | cell-free assay | 1 µM | 100%
N[C@H]1CCN(c2nccc(-c3cnn4ncccc34)n2)C1 | RPS6KA3 N-terminal kinase domain | binding | 1 µM | 89%
NS(=O)(=O)c1cc(NC(=O)C2(c3ccccc3Cl)CC2)ccc1Oc1cccc(Cl)c1 | RPS6KA3 N-terminal kinase domain | cell-free assay | 1 µM | 92%
O=C(c1ccc(Nc2ncc(Cl)c(-c3cc4ccccc4s3)n2)cc1)N1CCC(N2CCCC2)CC1 | RPS6KA3 N-terminal kinase domain | binding | 1 µM | 42%
CCN1CCN(Cc2ccc(C(=O)Nc3ccc(C)c(Oc4ccc5c(c4)CC(=O)N5)c3)cc2C(F)(F)F)CC1 | RPS6KA3 N-terminal kinase domain | binding | 1 µM | 100%
O=C(c1ccc(Nc2nccc(-c3cc4ccccc4s3)n2)cc1)N1CCC(N2CCCC2)CC1 | RPS6KA3 N-terminal kinase domain | binding | 1 µM | 78%
c1ccc(N2CCN(Cc3nc4ccccc4[nH]3)CC2)nc1 | RPS6KA3 C-terminal kinase domain | binding | 1 µM | 100%
Cc1cnn2ncc(-c3ccnc(N(C)C)n3)c2c1 | RPS6KA3 N-terminal kinase domain | binding | 1 µM | 95%
FC(F)(F)Oc1cccc(-c2cnc3ccc(-c4ccncc4)nn23)c1 | RPS6KA3 N-terminal kinase domain | binding | 5 µM | 57%
COc1ncc2cc3ccccc3nc2c1C#N | RPS6KA3 C-terminal kinase domain | cell-free assay | 5 µM | 96%
CN(C)c1nccc(-c2cnn3ncccc23)n1 | RPS6KA3 C-terminal kinase domain | binding | 1 µM | 99%

Structure (SMILES) | target | test | setting | remaining binding
COc1cnc(Nc2cccc(S(N)(=O)=O)c2)nc1N1CCN(c2ccccc2)CC1 | RPS6KA3 C-terminal kinase domain | binding | 1 µM | 81%
c1cnn2ncc(-c3ccnc(N4CCC45COC5)n3)c2c1 | RPS6KA3 N-terminal kinase domain | binding | 1 µM | 61%
CNC(=O)[C@@H]1CC[C@@H](n2c(-c3ccc4cnccc4c3)nc3ccc(C(=O)NCc4cccc(C(N)=O)c4)cc32)C1 | RPS6KA3 N-terminal kinase domain | binding | 1 µM | 87%
C[C@H](c1ccnc(Nc2nc3ccc(-c4cc(N(C)C)ncn4)cc3[nH]2)c1)N1CCN(C(=O)CC(F)(F)F)CC1 | RPS6KA3 C-terminal kinase domain | cell-free assay | 0.1 µM | 100%
CN(CCCC(F)(F)F)c1nccc(-c2cnn3ncccc23)n1 | RPS6KA3 C-terminal kinase domain | binding | 1 µM | 100%
O=C(NCCCN1CCOCC1)c1ccc(Nc2ncc(Cl)c(-c3ccc(Cl)s3)n2)cc1 | RPS6KA3 N-terminal kinase domain | binding | 1 µM | 61%
C[C@@H](c1ccc(-n2cnc3c(N)ncnc32)cc1)N1CCc2nn(C)c(Cc3ccccc3)c2C1=O | RPS6KA3 N-terminal kinase domain | binding | 0.1 µM | 56%
COc1cnc(Nc2cccc(S(N)(=O)=O)c2)nc1N1CCN(c2ccccc2)C(=O)C1 | RPS6KA3 N-terminal kinase domain | binding | 1 µM | 64%
C=CC(=O)N1CCC(C(=O)NCC(=O)N2CCN(c3nc(-c4cnc(N)nc4C(F)F)nc(N4CCOCC4)n3)CC2)CC1 | RPS6KA3 C-terminal kinase domain | binding | 1 µM | 63%
O=C(Nc1c[nH]nc1C(=O)NC1CCNCC1)c1cc(F)cc(F)c1 | RPS6KA3 N-terminal kinase domain | binding | 1 µM | 74%
N#Cc1ccccc1CSc1nnc2c(n1)[nH]c1ccccc12 | RPS6KA3 N-terminal kinase domain | binding | 10 µM | 80%
Cc1c(NC(=O)c2cc(C(N)=O)nc3cc(F)ccc23)c(C(F)(F)F)nn1Cc1ccc(C(C)(C)C)cc1 | RPS6KA3 N-terminal kinase domain | cell-free assay | 1 µM | 100%
O=C(c1ccc(Nc2ncc(Cl)c(-c3ccc(Cl)s3)n2)cc1)N1CCC(N2CCCC2)CC1 | RPS6KA3 C-terminal kinase domain | binding | 1 µM | 100%
O=C(NCC1CCOCC1)c1n[nH]cc1NC(=O)c1c(F)cccc1F | RPS6KA3 C-terminal kinase domain | binding | 1 µM | 98%
CN(C)c1ncc(F)c(-c2cnn3ncccc23)n1 | RPS6KA3 C-terminal kinase domain | binding | 1 µM | 68%
O=C(NCCCN1CCOCC1)c1ccc(Nc2nccc(-c3cc4ccccc4s3)n2)cc1 | RPS6KA3 N-terminal kinase domain | binding | 1 µM | 76%
Cc1nccc(COC(=O)N2C[C@@H]3[C@@H](CNC(=O)c4ccc5[nH]nnc5c4)[C@@H]3C2)n1 | RPS6KA3 C-terminal kinase domain | cell-free assay | 1 µM | 86%
